Measurements from ChEMBL document CHEMBL1255400, “Fasting increases tobramycin oral absorption in mice” (Antimicrob Agents Chemother, 2010).

How the values were obtained:
Format in all cases: ADME, organism-based
[1] = Tmax in normally fed BALB/c mouse at 50 mg/kg, po; parameters: dose 50 mg/kg, route oral; details: in vivo
Outline: (§1)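 Male BALB/c mice, 6-8 weeks (25-30 g), fed or food-deprived 15 h with water available; tobramycin in physiologic solution given by gavage (50 mg/kg), or 10 mg/kg iv (tail vein) or im (hind leg) in fed mice. Groups of 3 per time point; submandibular blood at 0-180 min; plasma tobramycin by homogeneous enzyme immunoassay; noncompartmental PK analysis.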

[2] = AUClast in normally fed BALB/c mouse at 50 mg/kg, po; parameters: time 0 - last, dose 50 mg/kg, route oral; details: plasma; outline: as §1
[3] = AUC (0 to infinity) in 15 hrs fasted BALB/c mouse at 50 mg/kg, po; parameters: time infinity, dose 50 mg/kg, route oral; details: plasma; outline: as §1
[4] = Oral bioavailability in normally fed BALB/c mouse at 10 mg/kg, im; details: in vivo, intramuscular; outline: as §1
[5] = Half life in normally fed BALB/c mouse at 10 mg/kg, iv; parameters: dose 10 mg/kg, route intravenous; details: in vivo; outline: as §1
[6] = Cmax in normally fed BALB/c mouse at 50 mg/kg, po; parameters: dose 50 mg/kg, route oral; details: in vivo; outline: as §1
[7] = Half life in normally fed BALB/c mouse at 50 mg/kg, po; parameters: dose 50 mg/kg, route oral; details: in vivo; outline: as §1
[8] = AUClast in normally fed BALB/c mouse at 10 mg/kg, iv; parameters: time 0 - last, dose 10 mg/kg, route intravenous; details: plasma; outline: as §1
[9] = test system: Mus musculus; experiment: Oral bioavailability in normally fed BALB/c mouse at 10 mg/kg, iv; details: in vivo; outline: as §1
[10] = Cmax in 15 hrs fasted BALB/c mouse at 50 mg/kg, po; parameters: dose 50 mg/kg, route oral; details: in vivo; outline: as §1
[11] = AUClast in normally fed BALB/c mouse at 10 mg/kg, im; parameters: time 0 - last, dose 10 mg/kg, route intramuscular; details: plasma; outline: as §1
[12] = Half life in normally fed BALB/c mouse at 10 mg/kg, im; parameters: dose 10 mg/kg, route intramuscular; details: in vivo; outline: as §1
[13] = Half life in 15 hrs fasted BALB/c mouse at 50 mg/kg, po; parameters: dose 50 mg/kg, route oral; details: in vivo; outline: as §1
[14] = AUC (0 to infinity) in normally fed BALB/c mouse at 50 mg/kg, po; parameters: time infinity, dose 50 mg/kg, route oral; details: plasma; outline: as §1
[15] = Oral bioavailability in 15 hrs fasted BALB/c mouse at 50 mg/kg, po; details: in vivo; outline: as §1
[16] = AUC (0 to infinity) in normally fed BALB/c mouse at 10 mg/kg, iv; parameters: time infinity, dose 10 mg/kg, route intravenous; details: plasma; outline: as §1
[17] = Tmax in normally fed BALB/c mouse at 10 mg/kg, im; parameters: dose 10 mg/kg, route intramuscular; details: in vivo; outline: as §1
[18] = AUClast in 15 hrs fasted BALB/c mouse at 50 mg/kg, po; parameters: time 0 - last, dose 50 mg/kg, route oral; details: plasma; outline: as §1
[19] = Tmax in 15 hrs fasted BALB/c mouse at 50 mg/kg, po; parameters: dose 50 mg/kg, route oral; details: in vivo; outline: as §1
[20] = Cmax in normally fed BALB/c mouse at 10 mg/kg, iv; parameters: dose 10 mg/kg, route intravenous; details: in vivo; outline: as §1
[21] = AUC (0 to infinity) in normally fed BALB/c mouse at 10 mg/kg, im; parameters: time infinity, dose 10 mg/kg, route intramuscular; details: plasma; outline: as §1
[22] = Cmax in normally fed BALB/c mouse at 10 mg/kg, im; parameters: dose 10 mg/kg, route intramuscular; details: in vivo; outline: as §1
[23] = Oral bioavailability in normally fed BALB/c mouse at 50 mg/kg, po; details: in vivo; outline: as §1
[24] = Tmax in normally fed BALB/c mouse at 10 mg/kg, iv; parameters: dose 10 mg/kg, route intravenous; details: in vivo; outline: as §1

Compound `NC[C@H]1O[C@H](O[C@H]2[C@H](O)[C@@H](O[C@H]3O[C@H](CO)[C@@H](O)[C@H](N)[C@H]3O)[C@H](N)C[C@@H]2N)[C@H](N)C[C@@H]1O` [TOBRAMYCIN] has a Tmax [1] of 15 min, an AUC(0-t) [2] of 274 ng·h/mL and an AUC(0-inf) [3] of 7300 ng·h/mL. It also gave a bioavailability [4] of 96.5%, a half-life [5] of 20.3 min and a Cmax [6] of 330 ng/mL. It also gave a half-life [7] of 41.6 min, an AUC(0-t) [8] of 11400 ng·h/mL and an F [9] of 100%. The Cmax [10] was 7800 ng/mL, the AUC(0-t) [11] was 11000 ng·h/mL and the half-life [12] was 17.7 min. The half-life [13] was 22 min, the AUC(0-inf) [14] was 316 ng·h/mL and the bioavailability [15] was 12.4%. For the same compound, the AUC(0-inf) [16] was 11500 ng·h/mL, the Tmax [17] was 15 min and the AUC(0-t) [18] was 7060 ng·h/mL. For the same compound, the Tmax [19] was 15 min, the Cmax [20] was 35300 ng/mL and the AUC(0-inf) [21] was 11100 ng·h/mL. The Cmax [22] was 16500 ng/mL, the bioavailability [23] was 0.48% and the Tmax [24] was 5 min.
